Experimental data taken from article PMC8266240 (Journal of Enzyme Inhibition and Medicinal Chemistry, 2021).
Peptide text beside a SMILES is read from it. * marks the point of attachment. Cbz = O=C(OCc1ccccc1)*; CH2F = FC*

What follows are compounds tested on HeLa cells (assay: Effect of inhibitors/activators on 12A-induced vacuolization in HeLa cells). Settings: pre- or co-treated with 12A, 8 h.
Format: cell-based, human
In short: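 HeLa cells, alone or with the vacuolization-inducing test compound, were exposed to modulators for 8 h: pan-caspase inhibitor Z-VAD-FMK, autophagy inhibitors 3-MA and LY294002, autophagy activator rapamycin, bafilomycin A1, cycloheximide, ERK1/2 inhibitor PD98059 and JNK inhibitor SP600125. Some inhibitors were given as a 2 h pre-treatment before the test compound. Vacuoles were assessed by microscopy imaging.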

Structure (SMILES)	effect on 12A-induced vacuolization
Cn1cnc(N)c2ncnc1-2 [3-methyladenine]	did not decrease
CO/C1=C\C(C)=C\[C@@H](C)[C@@H](O)[C@@H](C)C/C(C)=C/C=C/[C@H](OC)[C@@H]([C@@H](C)[C@@H](O)[C@H](C)[C@@]2(O)C[C@@H](O)[C@H](C)[C@@H](C(C)C)O2)OC1=O [Baf-A1, Bafilomycin A1]	dramatically blocked the formation of vacuoles
C[C@@H]1C[C@@H]([C@H](O)CC2CC(=O)NC(=O)C2)C(=O)[C@@H](C)C1 [CHX, Cycloheximide]	dramatically blocked the formation of vacuoles
O=c1cc(N2CCOCC2)oc2c(-c3ccccc3)cccc12 [LY294002]	did not decrease
COc1cccc(-c2cc(=O)c3ccccc3o2)c1N [PD98059]	significantly decreased
Oc1c2ccccc2c2c3c(cccc13)N=N2 [SP600125]	significantly decreased
COC(=O)C[C@H](NC(=O)[C@H](C)NC(=O)[C@@H](NC(=O)OCc1ccccc1)C(C)C)C(=O)CF [Z-VAD-FMK] (Cbz-Val-Ala-Asp(OMe)-CH2F)	not inhibited
CO[C@H]1C[C@@H]2CC[C@@H](C)[C@@](O)(O2)C(=O)C(=O)N2CCCC[C@H]2C(=O)O[C@H]([C@H](C)C[C@@H]2CC[C@@H](O)[C@H](OC)C2)CC(=O)[C@H](C)/C=C(\C)[C@@H](O)[C@@H](OC)C(=O)[C@H](C)C[C@H](C)/C=C/C=C/C=C/1C [rapamycin]	failed to promote
